This data set deals with MS2 coat protein. The data set can be described thus: apparent Kd, MS2 coat protein; higher = weaker binding; RNA-MaP array; FMN 200 µM where present. In outline: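 Designs were transcribed by stalled E. coli RNA polymerase on Illumina sequencing-chip clusters. They were titrated with SNAP-549-labelled MS2 coat protein from 0.7 or 1.5 nM, doubling to 3 µM, in 100 mM Tris-HCl pH 7.5, 80 mM KCl, 4 mM MgCl2, BSA, DTT, yeast tRNA and Tween-20, without and then with constant ligand. The apparent Kd is the median of filtered per-cluster fits after normalisation of green signal to red-channel RNA signal and control-cluster median Fmax.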

[1] abbreviates: designed as: ON switch for flavin mononucleotide, no ligand.
[2] abbreviates: ligand present: flavin mononucleotide, designed as: ON switch for flavin mononucleotide.
[3] abbreviates: designed as: OFF switch for flavin mononucleotide, no ligand.
The mark [4] stands for this setting: ligand present: flavin mononucleotide, designed as: OFF switch for flavin mononucleotide.

Regarding “CGAGACCUCACAGGAUAUGCUGGACUUUGUCCAGCAGAAGGGUGAAAACAUGAGGAUCACCCAUGUAUGGUCUCCAAAUUUAAA”, the “apparent Kd” value reads like this: under setting [1], 182 nM; under setting [2], 13.6 nM.

On to “UGCCUACAUGAGGAUCACCCAUGUGAGGAUAUCCUGCGAGGAUCAAAAGAUCCUCGUGGGAGAAGGCGCUUGGA”, for which the “apparent Kd” value under setting [3] was 18.9 nM and the “apparent Kd” value under setting [4] amounted to 32.3 nM.

As for “CAGUACUGAGGAUAUACAUGAGGAUCACCCAUGUCCCAAAAGUAGGAUACUACUAUUAGUAGAAGGCAGUACUG”, the “apparent Kd” value is, setting by setting: under setting [3], 37.4 nM; under setting [4], 323 nM.

As for “AAAAAGUCAGGAUAUGCUUAUAAUAAGAAAAUUAGAGAUAUGCAGAAGGGACAUGAGGAUCACCCAUGUAAAAA”, the “apparent Kd” value came out at 35.3 nM under setting [3] and 37.8 nM under setting [4].

As for “UUGGACGUCGUAGGAUAUGUAGGAUAUUCCUACAUGAGGAUCACCCAUGUUGACAUGGAAGAAGGACAGAAGGACGAAGUCCAU”, the “apparent Kd” value by setting is: under setting [1], 261 nM; under setting [2], 4.54 nM.

Turning to “CACCGUUACAGAGGAUAUGACACAUGAGGAUCACCCAUGUAAUAAAUGAGAAUUUCGAAUGUAACUCAGAAGGCUGGAAUCGGC”, the “apparent Kd” value came out at 30.5 nM under setting [3] and 52.8 nM under setting [4].

For the sequence “CGCGAAAGAUUAUUAUGAAUAAACAUGAGGAUCACCCAUGUAUAGGAUAUGCAGUGGAAUACACUGCAGAAGGAUACAUACGCG”, the “apparent Kd” value under setting [3] is 22.2 nM and the “apparent Kd” value under setting [4] turned out to be 123 nM.

For “AAGUUUGUACGAGGAUAUCAGUUGUAUCUAAAUUCAACAUGAGGAUCACCCAUGUUGCAAUAGGGUGAGAAGGCGUGUGGGCAA”, the “apparent Kd” value by setting is: under setting [1], 44.6 nM; under setting [2], 37.9 nM.

Take “CUUUUGUGAGGAUAUCAGUAGUUAAAAAAUAAAAUUACUACUGAGAAGGCACAUGAGGAUCACCCAUGUUCCUC”: the “apparent Kd” value runs as follows: under setting [3], 42.5 nM; under setting [4], 308 nM.

“ACUAACGAAGGAUAUACUAACGAAACUAAUGCAUAGAUAAAACAUGAGGAUCACCCAUGUAGAAGGUCGAGACU”: the “apparent Kd” value under setting [3] was found to be 22.5 nM and the “apparent Kd” value under setting [4] is 25.5 nM.

On to “UGGUACUAGGGAGGAUAUGGGAAGAUACAUGAGGAUCACCCAUGUUUAAGAAUGCCGAGAGGCAUCUAGAAGGCCCUAGUACCU”, for which the “apparent Kd” value is, setting by setting: under setting [1], 877 nM; under setting [2], 115 nM.

As for “AGGGAUAAAGGAUAUACAUGAGGAUCACCCAUGUUGAGGAAGGUUAGAGGUGGCGAUAGUAGAAGGUUAGGUAG”, the “apparent Kd” value is, setting by setting: under setting [3], 89.2 nM; under setting [4], 54.7 nM.

With “UGAUCUUGAGUCAGGAUAUGCUGGUUUUUUUUUUAGCAGAAGGGACAUGAGGAUCACCCAUGUUCUCACUUUUU”, the “apparent Kd” value runs as follows: under setting [3], 16.1 nM; under setting [4], 20.2 nM.

“GCAGCACUUUAUUACAUGAGGAUCACCCAUGUCGAUUGUUAUGAGGAUAUGCAUCGGAUGAAGAUGCAGAAGGCAUUGUGCUGC”: the “apparent Kd” value by setting is: under setting [1], 7.24 nM; under setting [2], 6.04 nM.

In the case of “UCAGUAGAGUCAGGAUAUACGUUAAAAUUUCCUCACAUGAGGAUCACCCAUGUAGAAGGGACUCUACUGUAAGUCGGAAACGAC”, the “apparent Kd” value is, setting by setting: under setting [3], 35.2 nM; under setting [4], 686 nM.

For the sequence “AAGUAGGCAGGAUAUACAUGAGGAUCACCCAUGUGCCCAUGAAAGGUACUUUCGAAAGGUAGAAGGGCCUACAA”, the “apparent Kd” value by setting is: under setting [3], 16.5 nM; under setting [4], 35.6 nM.

As to “GGACGUCACAUUAACAUGAGGAUCACCCAUGUAAAAUAACAUGAGGAUAUGGAUCCUAAUUGGAUCCAGAAGGCAUGGACGUCC”, the “apparent Kd” value turned out to be 7.66 nM under setting [1] and 5.58 nM under setting [2].

Regarding “GGGAAUAAACCCGUCUCCGCUCAACCAGAAGGGCACGAUAAUAUUACAUGAGGAUCACCCAUGUUGCAGGAUAUGGUGAGCCUC”, the “apparent Kd” value runs as follows: under setting [1], 191 nM; under setting [2], 52.9 nM.

On to “CCCAGAGAUGAGAAGGGACACGGGUGCUUUCUGACAUGAGGAUCACCCAUGUCAGGAUAUCAGCAUGGCGUCGGGAUGCCCGAC”, for which the “apparent Kd” value amounted to 7.24 nM under setting [3] and 5.8 nM under setting [4].

In the case of “CUUGGUACUCGAGGAUAUCACAUGAACUACCGAACAUGAGGAUCACCCAUGUGAGAAGGCGAGUUCUGUCCGAUAAAAUUACUC”, the “apparent Kd” value by setting is: under setting [3], 6.68 nM; under setting [4], 11 nM.

On to “GGAGCCGGCACCGAGGAUAUUCAUAUUAAAACAUGAGGAUCACCCAUGUACCGCAGAAGCGGUUGGGAGAAGGCGGAUCGGCUCG”, for which the “apparent Kd” value under setting [1] was 691 nM and the “apparent Kd” value under setting [2] was determined as 42.1 nM.

Turning to “AUCGGCAACACCAUGGUGGAUCCUGAGGAUAUGAAAAGCUACAUGAGGAUCACCCAUGUCCCGCGUCAGAAGGCAGGUUUGAUC”, the “apparent Kd” value turned out to be 138 nM under setting [1] and 17 nM under setting [2].

For the sequence “UCCGAUGUACAUGAGGAUCACCCAUGUCACAUGCCCGUGACACAGGAUAUCCAGGAUAGGCCAAAGGAGAAGGGUGAUCCGCGG”, the “apparent Kd” value is 64.3 nM under setting [1] and 94.5 nM under setting [2].

“UCCUCACAUGAGGAUCACCCAUGUCAGGAUAUAGGAGAUGGCAGAAAUCCUGCCAUCGCUAGAAGGGACUGGCA”: the “apparent Kd” value by setting is: under setting [3], 43.8 nM; under setting [4], 154 nM.

With “UUUUACCUAGGAUAUACAUUUUUUUUAUUAUUUUCAUUAUAACAUGAGGAUCACCCAUGUAGAAGGAGGAUUUU”, the “apparent Kd” value worked out at 28.4 nM under setting [3] and 33.6 nM under setting [4].

As to “UGCAUGGUAGGAUAUACGGAGCAUUAGGGUUUGUUGUGUGGACAUGAGGAUCACCCAUGUAGAAGGGCCGUGCU”, the “apparent Kd” value amounted to 42.8 nM under setting [3] and 65.2 nM under setting [4].

Regarding “ACCAAUGCAGGAUAUACAUGAGGAUCACCCAUGUAUAACCUACAUAGAUGAUUAUUAUGUAGAAGGGUAUUGGA”, the “apparent Kd” value reads like this: under setting [3], 13.2 nM; under setting [4], 12.9 nM.

For the sequence “ACAUGAGGAUCACCCAUGUAAUAACAUCGGUUAUACGAAAGUGAGGAUAUCGAUCAGGCAUAUUACGAGAAGGCACAAUAGGGA”, the “apparent Kd” value reads like this: under setting [1], 41.3 nM; under setting [2], 43.2 nM.

Consider “GCAGGAUAAGUCAGGAUAUACCUAUGGAUACAUAGGUAGAAGGGACAUGAGGAUCACCCAUGUGACUCGCCUGC”, for which the “apparent Kd” value under setting [3] is 29.5 nM and the “apparent Kd” value under setting [4] stood at 100 nM.

Take “CAGGGAACAGGAUAUACAUGAGGAUCACCCAUGUGUUCCAGCUAGGAAACUAGCAAAUGUAGAAGGGUUCCCUG”: the “apparent Kd” value came to 174 nM under setting [3] and 922 nM under setting [4].

As to “CCUACAUAUUUUAAGUAUGAUUAACUAGAAGGUAGAUACAUGAGGAUCACCCAUGUUUAGAGAUCUAAGGAUAUAGUAUGUAGC”, the “apparent Kd” value was 13.3 nM under setting [1] and 9.45 nM under setting [2].

On to “CGUAACUGCAUAGGAUAUUGAUACAUGAGGAUCACCCAUGUUUUUCGGAUUAGAUAUAUACUAAGCAAGAAGGAUGGAGUUACG”, for which the “apparent Kd” value amounted to 7.83 nM under setting [1] and 5.26 nM under setting [2].

With “UAAUAAUAGUGAGGAUAUAGUUAUUAUAAUAUACUAGAAGGUACACAUGAGGAUCACCCAUGUUUUAUAAUUUGUAAUUUAAAU”, the “apparent Kd” value under setting [3] came to 23.2 nM and the “apparent Kd” value under setting [4] worked out at 20.5 nM.

As for “GCCAUCGCGUGAGGAUAUGGCACCGUUUCGGUGCCAGAAGGCAUGUCAAAUGACAUGAGGAUCACCCAUGUAGUUAAGAUGGCA”, the “apparent Kd” value reads like this: under setting [1], 180 nM; under setting [2], 13.2 nM.

“AAAUCGAGGUAACUCGCUAUCACACCAGAAGGGACGGAGGCACAUGAGGAUCACCCAUGUCCUAGUCAGGAUAUGGGUGAGUGG”: the “apparent Kd” value under setting [1] worked out at 25.6 nM and the “apparent Kd” value under setting [2] came to 4.96 nM.

As to “UUAGAAUUGUUAGGAUAUUAAUUAUUGUAUAGUAUGAUCUACAUGAGGAUCACCCAUGUUAAAUAUAAGAAGGAACGUUAGAUU”, the “apparent Kd” value was determined as 57.6 nM under setting [3] and 51.3 nM under setting [4].

Consider “GUAGCAUUGAGAGGAUAUCCAUAUCCGAAAGGGACAUGAGGAUCACCCAUGUCGCGAAAGCGGUGGGAGAAGGCUCUAUGCUAC”, for which the “apparent Kd” value under setting [1] turned out to be 4.92 nM and the “apparent Kd” value under setting [2] turned out to be 5.01 nM.

On to “AAUCGGGAGCAGAAGGCAUGUCAUAAAACAUGAGGAUCACCCAUGUAGUUAAGGCGAAAGCCGCAUGAGGAUAUGCUCCCGUAA”, for which the “apparent Kd” value reads like this: under setting [1], 5.61 nM; under setting [2], 4.69 nM.

“UACGGACAUGAGGAUCACCCAUGUGAGGAUAUCGGUACCGAUAGCAUAAUCUGCUCGGCGAGAAGGCACAGCGU”: the “apparent Kd” value runs as follows: under setting [3], 29.8 nM; under setting [4], 42.8 nM.

“AUGACAUGCAGAGCGCAACGGCGUACAUGAGGAUCACCCAUGUAGGAUAUACUACACAAAGUGUAGUAGAAGGACAUGCGACGG”: the “apparent Kd” value runs as follows: under setting [3], 30.8 nM; under setting [4], 50.8 nM.

As to “AGAACUGAUAGAGGAUAUGUUUUACAUGAGGAUCACCCAUGUGUACAAGGAUCAAUAUAUUAGUAACAGAAGGCUAUUAGUGAG”, the “apparent Kd” value is, setting by setting: under setting [3], 13.2 nM; under setting [4], 19.5 nM.

As to “UUUUUUUUAGUAAGGAUAUGAUGCAGGAAACUGCGUCAGAAGGUACAUGAGGAUCACCCAUGUUAAUUUUUUUU”, the “apparent Kd” value under setting [3] was found to be 17.2 nM and the “apparent Kd” value under setting [4] was 22.4 nM.

For the sequence “CUUAUGUGAGGAUAUGGUGUUGGCCACAGGAAAAAGAUCCUCCAGAAGGCACAUGAGGAUCACCCAUGUAGUGA”, the “apparent Kd” value amounted to 39.7 nM under setting [3] and 147 nM under setting [4].

As to “CGCCAGUGAGGAUAUCCAUCUGGAUCAGACUAGAUCCUGAUGGAGAAGGCACAUGAGGAUCACCCAUGUCGGCG”, the “apparent Kd” value was 18.5 nM under setting [3] and 19.5 nM under setting [4].

With “AGAUGACAAUGUCAUCUUCGACGGACAUGAGGAUCACCCAUGUAGGAUAUGCUACUCAAAGAGUAGCAGAAGGACAUGUGUCUU”, the “apparent Kd” value amounted to 22.2 nM under setting [3] and 74.8 nM under setting [4].

In the case of “AAAAAACAUGAGGAUCACCCAUGUGAGGAUAUGACGUAAAUAAAGAAAGAAGAAAUCGUCAGAAGGCACACCUA”, the “apparent Kd” value is, setting by setting: under setting [3], 52.7 nM; under setting [4], 79.3 nM.

With “CCAAGUUCGUAGGAUAUAGAUGCCUUAGGGCAAUUAGAAGGAUGGACAUGAGGAUCACCCAUGUCGGAUUCUGU”, the “apparent Kd” value under setting [4] was determined as 18 nM.

“GAAAACCAAGGAUAUACAUGAGGAUCACCCAUGUAGGUUGGGACGCCAUAAAGGCGAUGUAGAAGGUGGGAAAA”: the “apparent Kd” value was found to be 21.9 nM under setting [3] and 33.6 nM under setting [4].

The values are drawn from the EternaBench riboswitch data.
